Test [1] concerns the target Cyclin-dependent kinase 2 (Homo sapiens) (UniProt P24941). Briefly: Inhibition of human recombinant CDK2 at 100 nM by Z'-LYTE assay. Summed up:
(§1)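 Z'-LYTE FRET kinase panel; phosphorylation of a reference peptide measured with ATP at each enzyme's Km. Compounds tested in 1% DMSO at 0.1 and/or 1 μM. Values are means of two independent experiments with standard deviations.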

Test [2] deals with T1, Epidermal growth factor receptor (Homo sapiens, UniProt P00533, C797S/L858R/T790M). Briefly: Inhibition of EGFR L858R/T790M/C797S triple mutant (unknown origin) using fluoresceine-labelled poly-GT peptide as substrate preincubated with enzyme for 3 hrs followed by substrate and ATP addition by TR-FRET assay. Background: In TR-FRET formats the signal depends on donor and acceptor labels being close together.

Test [3] has as its system Epidermal growth factor receptor (Homo sapiens), P00533 [L858R,T790M,C797S]. Briefly: Ratio of IC50 for EGFR L858R/T790M/C797S triple mutant (unknown origin) using fluoresceine-labelled poly-GT peptide as substrate incubated for 1 hr to IC50 for EGFR L858R/T790M/C797S triple mutant (unknown origin) using fluoresceine-labelled poly-GT peptide as substrate preincubated with enzyme for 3 hrs followed by substrate and ATP addition.

The target in test [4] is Proto-oncogene tyrosine-protein kinase Src (Homo sapiens) (UniProt P12931). Briefly: Inhibition of C-terminal His-tagged human recombinant SRC expressed in baculovirus expression system at 100 nM by Z'-LYTE assay. Summed up: as §1
Test [5] addresses Tyrosine-protein kinase Lck (Homo sapiens) (UniProt P06239). Briefly: Inhibition of human recombinant LCK at 100 nM by Z'-LYTE assay. In outline:
as §1

For test [6], the target named is T2, Aurora kinase A (Homo sapiens) (UniProt O14965).
T2 sequence (whole entry): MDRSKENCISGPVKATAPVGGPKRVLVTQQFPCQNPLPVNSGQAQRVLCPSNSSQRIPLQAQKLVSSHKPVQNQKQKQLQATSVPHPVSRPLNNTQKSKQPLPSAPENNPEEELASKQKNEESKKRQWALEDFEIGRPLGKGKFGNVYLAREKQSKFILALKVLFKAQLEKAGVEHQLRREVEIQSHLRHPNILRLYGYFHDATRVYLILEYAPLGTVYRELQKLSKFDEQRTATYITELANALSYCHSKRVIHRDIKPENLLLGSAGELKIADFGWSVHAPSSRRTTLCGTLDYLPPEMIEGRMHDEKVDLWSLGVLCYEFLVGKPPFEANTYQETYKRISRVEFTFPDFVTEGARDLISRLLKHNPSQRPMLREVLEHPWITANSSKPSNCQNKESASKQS
Briefly: Inhibition of His-tagged human full length recombinant AURKA expressed in baculovirus expression system at 100 nM by Z'-LYTE assay. In outline:
as §1

Test [7] concerns BaF3. In words: Cytotoxicity against mouse BaF3 cells harboring EGFR L858R/T790M/C797S triple mutant assessed as inhibition of cell proliferation measured after 72 hrs by MTS assay. It is filed as functional, cell-based. In outline:
(§2)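 Ba/F3 cells carrying the respective EGFR triple mutant, grown in RPMI-1640 with 2 mM glutamine and 10% FBS at 37°C, 5% CO2. Seeded 20000 cells/well and treated the same day with increasing concentrations (DMSO ≤0.1% final). Viability read by MTS after 72 h, expressed as % inhibition versus untreated controls; at least three independent experiments.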

Test [8] relates to Epidermal growth factor receptor (Homo sapiens), P00533 [L858R,T790M,C797S]. Briefly: Inhibition of EGFR L858R/T790M/C797S triple mutant (unknown origin) expressed in mouse Ba/F3 cells assessed as inhibition of EGF-stimulated receptor phosphorylation at 1 uM incubated for 4 hrs followed by washing with buffer solution and later incubation in drug-free medium for 2 to 8 hrs followed by EGF stimulation by western blot analysis. It is filed as cell-based. Particulars: BaF3. In outline:
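Ba/F3 cells expressing EGFR L858R/T790M/C797S exposed to 1 μM for 4 h, washed extensively with PBS, and allowed to recover in fresh drug-free medium for 2, 4 or 8 h. Cells then stimulated with 100 ng/ml EGF for 10 min. pEGFR (Tyr1068), total EGFR and actin detected by western blot.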
(A western blot detects proteins with antibodies after separation by electrophoresis.)

For test [9], the target named is RAC-beta serine/threonine-protein kinase (Homo sapiens) (UniProt P31751). Briefly: Inhibition of His-tagged full length human recombinant AKT2 expressed in baculovirus expression system at 100 nM by Z'-LYTE assay. Summed up: as §1
In test [10] the target is Tyrosine-protein kinase Blk (Homo sapiens) (UniProt P51451). In words: Inhibition of His-tagged human full length recombinant BLK expressed in baculovirus expression system at 100 nM by Z'-LYTE assay. In outline: as §1
The test system of test [11] is Epidermal growth factor receptor (Homo sapiens), P00533 [L858R,T790M,C797S]. Briefly: Irreversible inhibiton of EGFR L858R/T790M/C797S triple mutant (unknown origin) assessed as residual enzyme activity using fluoresceine-labelled poly-GT peptide as substrate preincubated with enzyme for 3 hrs at 10XIC50 followed by 100-fold dilution and measured after 30 mins by rapid dilution assay based TR-FRET analysis. Particulars: time 210.0 min. Summed up:
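It was then diluted 100-fold into Kinase Buffer A containing poly-GT substrate and 9 μM ATP. After 30 min, EDTA quench plus Eu-PY20 were added for 30 min before TR-FRET. Activity is given as % of no-inhibitor control; n = 5.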

In test [12] the target is AMP-activated protein kinase, AMPK (Homo sapiens) (UniProt P54646+O43741+P54619+Q9UGJ0+Q9Y478+Q13131+Q9UGI9). Briefly: Inhibition of human recombinant AMPK at 100 nM by Z'-LYTE assay. It is filed as protein-complex assay. In outline: as §1
The target of test [13] is Platelet-derived growth factor receptor alpha (Homo sapiens) (UniProt P16234). Briefly: Inhibition of GST-tagged human recombinant PDGFR alpha (550 to 1089 residues) expressed in baculovirus expression system at 1 uM by Z'-LYTE assay. In outline:
as §1

Test [14] concerns BaF3. Briefly: Cytotoxicity against mouse BaF3 cells harboring EGFR del19/T790M/C797S triple mutant assessed as inhibition of cell proliferation measured after 72 hrs by MTS assay. It is filed as functional, cell-based. Summed up: as §2
Test [15] addresses T1, Epidermal growth factor receptor. Briefly: Inhibition of EGFR L858R/T790M/C797S triple mutant (unknown origin) using fluoresceine-labelled poly-GT peptide as substrate incubated for 1 hr by TR-FRET assay.
Test [16] addresses Cyclin-dependent kinase 5 (Homo sapiens) (UniProt Q00535). In words: Inhibition of GST/His-tagged human full length recombinant CDK5 expressed in baculovirus expression system at 100 nM by Z'-LYTE assay. In outline: as §1
The target of test [17] is Fibroblast growth factor receptor 4 (Homo sapiens) (UniProt P22455). Briefly: Inhibition of His-tagged human recombinant FGFR4 ([…] residues) expressed in baculovirus expression system at 100 to 1000 nM by Z'-LYTE assay. Particulars: dose 100-1000 nM. In outline:
as §1

In test [18] the test system is Epidermal growth factor receptor (Homo sapiens), P00533 [UNDEFINED MUTATION]. Briefly: Inhibition of EGFR del19/T790M/C797S triple mutant (unknown origin) using fluoresceine-labelled poly-GT peptide as substrate up to 10 uM preincubated with enzyme for 3 hrs followed by substrate and ATP addition by TR-FRET assay. The note with it: dose microM <=10, time 3.0 hrs.

The source made the active and inactive calls. No cut-off for these calls is given here.

Chain of RAC-beta serine/threonine-protein kinase (Homo sapiens) (P31751 whole entry): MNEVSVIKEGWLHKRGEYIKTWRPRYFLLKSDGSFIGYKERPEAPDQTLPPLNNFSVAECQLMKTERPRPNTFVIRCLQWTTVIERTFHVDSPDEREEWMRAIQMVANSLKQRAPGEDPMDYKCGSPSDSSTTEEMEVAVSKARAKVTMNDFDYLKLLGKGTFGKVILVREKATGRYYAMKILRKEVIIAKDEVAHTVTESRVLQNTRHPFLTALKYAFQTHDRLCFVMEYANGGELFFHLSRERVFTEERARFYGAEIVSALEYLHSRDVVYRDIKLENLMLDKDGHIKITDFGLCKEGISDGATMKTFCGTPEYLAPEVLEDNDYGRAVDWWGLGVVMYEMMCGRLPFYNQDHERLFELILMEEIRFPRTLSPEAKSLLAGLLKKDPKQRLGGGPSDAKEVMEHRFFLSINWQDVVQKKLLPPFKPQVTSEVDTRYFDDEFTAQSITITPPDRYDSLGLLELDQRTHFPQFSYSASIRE
Chain of Proto-oncogene tyrosine-protein kinase Src (Homo sapiens) (P12931 2-536 limits assumed): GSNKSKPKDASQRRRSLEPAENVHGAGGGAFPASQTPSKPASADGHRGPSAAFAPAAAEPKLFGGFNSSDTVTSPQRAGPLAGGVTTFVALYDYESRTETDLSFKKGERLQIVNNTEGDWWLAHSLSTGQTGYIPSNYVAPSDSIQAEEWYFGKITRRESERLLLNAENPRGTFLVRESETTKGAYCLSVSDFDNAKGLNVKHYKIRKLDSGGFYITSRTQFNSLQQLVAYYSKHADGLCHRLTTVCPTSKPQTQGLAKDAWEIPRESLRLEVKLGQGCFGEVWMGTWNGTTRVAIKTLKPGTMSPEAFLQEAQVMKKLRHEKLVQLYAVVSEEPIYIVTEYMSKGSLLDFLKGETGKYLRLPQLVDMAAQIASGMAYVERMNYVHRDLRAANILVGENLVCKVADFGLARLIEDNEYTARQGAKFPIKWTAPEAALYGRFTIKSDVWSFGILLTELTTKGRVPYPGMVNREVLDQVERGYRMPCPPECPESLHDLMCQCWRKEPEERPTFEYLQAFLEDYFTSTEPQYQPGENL
Chain of Tyrosine-protein kinase Blk (Homo sapiens) (P51451 2-505 limits assumed): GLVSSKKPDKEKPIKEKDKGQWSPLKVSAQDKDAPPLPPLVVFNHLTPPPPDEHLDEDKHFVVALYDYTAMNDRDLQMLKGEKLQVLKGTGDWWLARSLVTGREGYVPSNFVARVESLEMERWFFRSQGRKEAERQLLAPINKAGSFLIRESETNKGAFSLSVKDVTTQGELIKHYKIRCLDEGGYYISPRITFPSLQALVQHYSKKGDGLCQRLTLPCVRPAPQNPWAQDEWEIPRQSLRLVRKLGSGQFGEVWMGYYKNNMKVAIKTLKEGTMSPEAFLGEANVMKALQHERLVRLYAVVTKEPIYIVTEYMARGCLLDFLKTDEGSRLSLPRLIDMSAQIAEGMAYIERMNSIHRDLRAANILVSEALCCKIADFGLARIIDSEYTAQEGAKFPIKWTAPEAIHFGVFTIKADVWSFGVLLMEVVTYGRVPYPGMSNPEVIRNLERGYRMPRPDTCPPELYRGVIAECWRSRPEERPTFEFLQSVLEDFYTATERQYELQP
Chain of Tyrosine-protein kinase Lck (Homo sapiens) (P06239 2-509 limits assumed): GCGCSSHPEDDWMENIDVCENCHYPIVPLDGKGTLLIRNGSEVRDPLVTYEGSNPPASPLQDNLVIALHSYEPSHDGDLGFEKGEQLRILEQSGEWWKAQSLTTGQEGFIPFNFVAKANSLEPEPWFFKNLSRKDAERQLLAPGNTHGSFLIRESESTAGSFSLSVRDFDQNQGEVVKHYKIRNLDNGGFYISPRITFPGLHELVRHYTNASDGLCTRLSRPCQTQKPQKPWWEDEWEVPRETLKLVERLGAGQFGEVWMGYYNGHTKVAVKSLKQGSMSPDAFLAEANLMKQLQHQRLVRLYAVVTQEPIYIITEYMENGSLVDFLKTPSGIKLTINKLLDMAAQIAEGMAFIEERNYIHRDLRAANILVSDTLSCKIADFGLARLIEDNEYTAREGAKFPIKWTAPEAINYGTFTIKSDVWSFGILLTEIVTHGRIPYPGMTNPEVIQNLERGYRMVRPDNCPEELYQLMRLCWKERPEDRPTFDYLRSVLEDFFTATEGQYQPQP
Chain of Cyclin-dependent kinase 5 (Homo sapiens) (Q00535 whole entry, looked up): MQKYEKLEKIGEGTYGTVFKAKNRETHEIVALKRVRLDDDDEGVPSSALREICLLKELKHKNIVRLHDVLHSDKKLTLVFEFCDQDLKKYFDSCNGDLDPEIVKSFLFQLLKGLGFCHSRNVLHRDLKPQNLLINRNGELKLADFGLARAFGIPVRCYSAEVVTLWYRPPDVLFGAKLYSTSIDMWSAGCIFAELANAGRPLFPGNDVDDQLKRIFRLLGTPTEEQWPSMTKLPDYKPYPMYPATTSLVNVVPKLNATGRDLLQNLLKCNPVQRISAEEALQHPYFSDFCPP
Chain of Fibroblast growth factor receptor 4 (Homo sapiens) (P22455 22-802 limits assumed): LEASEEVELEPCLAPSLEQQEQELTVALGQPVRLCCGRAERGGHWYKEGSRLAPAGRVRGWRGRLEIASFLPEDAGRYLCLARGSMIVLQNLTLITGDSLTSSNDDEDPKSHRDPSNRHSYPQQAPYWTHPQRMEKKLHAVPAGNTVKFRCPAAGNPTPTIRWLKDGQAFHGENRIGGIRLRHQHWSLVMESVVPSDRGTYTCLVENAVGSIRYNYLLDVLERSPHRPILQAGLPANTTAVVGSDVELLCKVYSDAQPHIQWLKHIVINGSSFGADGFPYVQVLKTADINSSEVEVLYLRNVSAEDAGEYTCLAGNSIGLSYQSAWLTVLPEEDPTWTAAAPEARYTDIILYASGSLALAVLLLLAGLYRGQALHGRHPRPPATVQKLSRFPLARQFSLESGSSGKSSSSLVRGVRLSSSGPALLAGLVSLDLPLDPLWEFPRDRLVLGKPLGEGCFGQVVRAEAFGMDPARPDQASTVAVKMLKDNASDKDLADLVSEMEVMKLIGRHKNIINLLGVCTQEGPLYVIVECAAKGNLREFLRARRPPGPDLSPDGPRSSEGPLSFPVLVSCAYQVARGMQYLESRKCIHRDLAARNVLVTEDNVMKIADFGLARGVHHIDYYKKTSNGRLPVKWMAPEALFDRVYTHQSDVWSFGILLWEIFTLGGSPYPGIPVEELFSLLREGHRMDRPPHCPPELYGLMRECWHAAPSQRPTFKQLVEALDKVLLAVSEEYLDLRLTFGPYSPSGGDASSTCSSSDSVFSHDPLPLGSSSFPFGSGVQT
Chain of Platelet-derived growth factor receptor alpha (Homo sapiens) (P16234 whole entry, the tested form may be a part): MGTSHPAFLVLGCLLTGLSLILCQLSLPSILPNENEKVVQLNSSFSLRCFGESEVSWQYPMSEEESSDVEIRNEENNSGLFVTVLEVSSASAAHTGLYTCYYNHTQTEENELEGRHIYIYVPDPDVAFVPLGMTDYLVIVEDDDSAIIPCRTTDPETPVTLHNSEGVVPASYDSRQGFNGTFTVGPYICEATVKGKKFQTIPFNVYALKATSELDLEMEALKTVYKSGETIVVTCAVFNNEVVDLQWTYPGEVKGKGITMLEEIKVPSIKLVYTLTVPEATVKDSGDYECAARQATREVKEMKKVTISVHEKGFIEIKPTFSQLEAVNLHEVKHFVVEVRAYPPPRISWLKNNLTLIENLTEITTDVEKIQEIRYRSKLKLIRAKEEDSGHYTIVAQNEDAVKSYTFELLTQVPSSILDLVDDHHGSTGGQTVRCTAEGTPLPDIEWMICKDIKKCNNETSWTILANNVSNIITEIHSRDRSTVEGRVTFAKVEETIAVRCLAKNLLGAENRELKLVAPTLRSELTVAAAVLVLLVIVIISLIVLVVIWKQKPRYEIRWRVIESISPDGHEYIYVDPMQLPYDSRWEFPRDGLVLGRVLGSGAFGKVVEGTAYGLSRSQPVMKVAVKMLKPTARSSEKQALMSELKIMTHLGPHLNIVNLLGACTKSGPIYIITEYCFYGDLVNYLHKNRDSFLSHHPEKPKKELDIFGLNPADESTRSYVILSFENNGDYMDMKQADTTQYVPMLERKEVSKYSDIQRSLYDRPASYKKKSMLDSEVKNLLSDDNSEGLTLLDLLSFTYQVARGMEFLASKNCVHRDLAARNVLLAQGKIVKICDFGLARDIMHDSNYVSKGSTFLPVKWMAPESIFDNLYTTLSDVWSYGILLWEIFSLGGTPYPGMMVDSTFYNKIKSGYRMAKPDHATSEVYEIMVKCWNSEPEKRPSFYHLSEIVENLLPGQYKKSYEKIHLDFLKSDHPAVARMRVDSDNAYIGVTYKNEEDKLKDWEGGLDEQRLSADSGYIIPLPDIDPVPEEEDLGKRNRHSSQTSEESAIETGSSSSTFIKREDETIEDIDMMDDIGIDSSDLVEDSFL

Broadly, the inhibition is how much of the control response was suppressed. For orientation: IC50 means the concentration that inhibits the measured activity by half. On to `COc1cc(N2CCN(C(C)=O)CC2)ccc1Nc1ncc(Cl)c(Nc2ccc(NCc3ccc(S(=O)(=O)F)cc3)cc2)n1`, for which the inhibition result in test [1], in test [4], in test [5], in test [8], in test [9] and in [10] was “inactive” in each case. For the same compound, the inhibition result in test [12] and in test [16] was “inactive” in each case. The IC50 in test [2] is 0.0015 µM; in the test on BaF3 [7] (BaF3, 72 h) it was 0.5 µM; in test [15], 0.11 µM. For the same compound, the Ratio IC50 in [3] amounted to 70. Besides, the inhibition in test [6] is 30%; in test [13] it was below 25%. Further, the Activity in test [11] was below 25%. Moreover, the outcome in the test with BaF3 [14] was inactive.

Take `C#CCNC(=O)c1cc(Nc2cc(C3CC3)[nH]n2)nc(N2CCN(Cc3ccc(S(=O)(=O)F)cc3)CC2)n1`: the inhibition result in test [1], in [4], in test [5], in [6], in test [9] and in test [10] was “Active” each time. Moreover, the inhibition entry in test [12] and in test [16] was “Active” each time. In addition, the IC50 was 0.006 µM in test [2] and 0.244 µM in test [15]. Moreover, in test [3], the Ratio IC50 is 40. The outcome in the test on BaF3 [7] and in the test with BaF3 [14] was Active. Further, the inhibition result in test [17] and in test [18] was “inactive” throughout. In addition, the Activity in test [11] was below 25%.

These data come from ChEMBL document CHEMBL4828755, “A sulfonyl fluoride derivative inhibits EGFRL858R/T790M/C797S by covalent modification of the catalytic lysine” (Eur J Med Chem, 2021).
